Results reported in ChEMBL document CHEMBL1817551, “Design of small molecule inhibitors of acetyl-CoA carboxylase 1 and 2 showing reduction of hepatic malonyl-CoA levels in vivo in obese Zucker rats” (Bioorg Med Chem, 2011).
Converted amounts (≈) assume the structure as drawn. One block for each molecule: values may come before it.

Experiments:
[1] = biological target: Acetyl-CoA carboxylase 1 (Homo sapiens, UniProt Q13085); test: Inhibition of human recombinant his-tagged ACC1 expressed in baculovirus/Sf9 cell assessed as inorganic phosphate formation […] measured after 1.5 hrs by Malachite green reagent method
[2] = biological target: T1, Cytochrome P450 1A2 (Homo sapiens, UniProt P05177); test: Inhibition of CYP1A2; type: ADME
T1 sequence (P05177 whole entry): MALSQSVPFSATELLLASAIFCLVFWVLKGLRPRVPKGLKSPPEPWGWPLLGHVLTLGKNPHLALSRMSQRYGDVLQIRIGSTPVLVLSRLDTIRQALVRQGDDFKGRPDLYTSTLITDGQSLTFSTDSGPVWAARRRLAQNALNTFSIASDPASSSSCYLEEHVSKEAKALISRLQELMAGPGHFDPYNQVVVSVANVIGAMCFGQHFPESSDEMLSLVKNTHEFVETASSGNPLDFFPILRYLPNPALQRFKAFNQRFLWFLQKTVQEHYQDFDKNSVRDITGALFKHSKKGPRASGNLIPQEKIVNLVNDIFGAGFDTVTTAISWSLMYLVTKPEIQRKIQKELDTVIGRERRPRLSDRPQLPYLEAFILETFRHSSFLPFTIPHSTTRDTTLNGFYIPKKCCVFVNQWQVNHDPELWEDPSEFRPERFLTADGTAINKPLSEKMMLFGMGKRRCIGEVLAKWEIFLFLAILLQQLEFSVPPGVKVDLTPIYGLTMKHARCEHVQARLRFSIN

[3] = Lipophilicity, log D of the compound; type: physicochemical; conditions: octanol/water
[4] = Intrinsic clearance in human liver microsome at 1 uM after 30 mins by LC-UV/MS analysis; type: ADME; conditions: liver microsomes
[5] = Clearance in Sprague-Dawley rat at 3 to 5 umol/kg, iv; type: ADME, organism-based; conditions: in vivo
[6] = biological target: Cytochrome P450 3A4 (Homo sapiens, UniProt P08684); test: Inhibition of CYP3A4; type: ADME
[7] = Solubility of the compound after 16 hrs by LC-UV/MS analysis; type: physicochemical
[8] = biological target: Cytochrome P450 2C9 (Homo sapiens, UniProt P11712); test: Inhibition of CYP2C9; type: ADME
[9] = biological target: Acetyl-CoA carboxylase 2 (Homo sapiens, UniProt O00763); test: Inhibition of human recombinant his-tagged ACC2 expressed in baculovirus/Sf9 cell assessed as inorganic phosphate formation […] measured after 1.5 hrs by Malachite green reagent method
Chain of Acetyl-CoA carboxylase 2 (O00763 whole entry): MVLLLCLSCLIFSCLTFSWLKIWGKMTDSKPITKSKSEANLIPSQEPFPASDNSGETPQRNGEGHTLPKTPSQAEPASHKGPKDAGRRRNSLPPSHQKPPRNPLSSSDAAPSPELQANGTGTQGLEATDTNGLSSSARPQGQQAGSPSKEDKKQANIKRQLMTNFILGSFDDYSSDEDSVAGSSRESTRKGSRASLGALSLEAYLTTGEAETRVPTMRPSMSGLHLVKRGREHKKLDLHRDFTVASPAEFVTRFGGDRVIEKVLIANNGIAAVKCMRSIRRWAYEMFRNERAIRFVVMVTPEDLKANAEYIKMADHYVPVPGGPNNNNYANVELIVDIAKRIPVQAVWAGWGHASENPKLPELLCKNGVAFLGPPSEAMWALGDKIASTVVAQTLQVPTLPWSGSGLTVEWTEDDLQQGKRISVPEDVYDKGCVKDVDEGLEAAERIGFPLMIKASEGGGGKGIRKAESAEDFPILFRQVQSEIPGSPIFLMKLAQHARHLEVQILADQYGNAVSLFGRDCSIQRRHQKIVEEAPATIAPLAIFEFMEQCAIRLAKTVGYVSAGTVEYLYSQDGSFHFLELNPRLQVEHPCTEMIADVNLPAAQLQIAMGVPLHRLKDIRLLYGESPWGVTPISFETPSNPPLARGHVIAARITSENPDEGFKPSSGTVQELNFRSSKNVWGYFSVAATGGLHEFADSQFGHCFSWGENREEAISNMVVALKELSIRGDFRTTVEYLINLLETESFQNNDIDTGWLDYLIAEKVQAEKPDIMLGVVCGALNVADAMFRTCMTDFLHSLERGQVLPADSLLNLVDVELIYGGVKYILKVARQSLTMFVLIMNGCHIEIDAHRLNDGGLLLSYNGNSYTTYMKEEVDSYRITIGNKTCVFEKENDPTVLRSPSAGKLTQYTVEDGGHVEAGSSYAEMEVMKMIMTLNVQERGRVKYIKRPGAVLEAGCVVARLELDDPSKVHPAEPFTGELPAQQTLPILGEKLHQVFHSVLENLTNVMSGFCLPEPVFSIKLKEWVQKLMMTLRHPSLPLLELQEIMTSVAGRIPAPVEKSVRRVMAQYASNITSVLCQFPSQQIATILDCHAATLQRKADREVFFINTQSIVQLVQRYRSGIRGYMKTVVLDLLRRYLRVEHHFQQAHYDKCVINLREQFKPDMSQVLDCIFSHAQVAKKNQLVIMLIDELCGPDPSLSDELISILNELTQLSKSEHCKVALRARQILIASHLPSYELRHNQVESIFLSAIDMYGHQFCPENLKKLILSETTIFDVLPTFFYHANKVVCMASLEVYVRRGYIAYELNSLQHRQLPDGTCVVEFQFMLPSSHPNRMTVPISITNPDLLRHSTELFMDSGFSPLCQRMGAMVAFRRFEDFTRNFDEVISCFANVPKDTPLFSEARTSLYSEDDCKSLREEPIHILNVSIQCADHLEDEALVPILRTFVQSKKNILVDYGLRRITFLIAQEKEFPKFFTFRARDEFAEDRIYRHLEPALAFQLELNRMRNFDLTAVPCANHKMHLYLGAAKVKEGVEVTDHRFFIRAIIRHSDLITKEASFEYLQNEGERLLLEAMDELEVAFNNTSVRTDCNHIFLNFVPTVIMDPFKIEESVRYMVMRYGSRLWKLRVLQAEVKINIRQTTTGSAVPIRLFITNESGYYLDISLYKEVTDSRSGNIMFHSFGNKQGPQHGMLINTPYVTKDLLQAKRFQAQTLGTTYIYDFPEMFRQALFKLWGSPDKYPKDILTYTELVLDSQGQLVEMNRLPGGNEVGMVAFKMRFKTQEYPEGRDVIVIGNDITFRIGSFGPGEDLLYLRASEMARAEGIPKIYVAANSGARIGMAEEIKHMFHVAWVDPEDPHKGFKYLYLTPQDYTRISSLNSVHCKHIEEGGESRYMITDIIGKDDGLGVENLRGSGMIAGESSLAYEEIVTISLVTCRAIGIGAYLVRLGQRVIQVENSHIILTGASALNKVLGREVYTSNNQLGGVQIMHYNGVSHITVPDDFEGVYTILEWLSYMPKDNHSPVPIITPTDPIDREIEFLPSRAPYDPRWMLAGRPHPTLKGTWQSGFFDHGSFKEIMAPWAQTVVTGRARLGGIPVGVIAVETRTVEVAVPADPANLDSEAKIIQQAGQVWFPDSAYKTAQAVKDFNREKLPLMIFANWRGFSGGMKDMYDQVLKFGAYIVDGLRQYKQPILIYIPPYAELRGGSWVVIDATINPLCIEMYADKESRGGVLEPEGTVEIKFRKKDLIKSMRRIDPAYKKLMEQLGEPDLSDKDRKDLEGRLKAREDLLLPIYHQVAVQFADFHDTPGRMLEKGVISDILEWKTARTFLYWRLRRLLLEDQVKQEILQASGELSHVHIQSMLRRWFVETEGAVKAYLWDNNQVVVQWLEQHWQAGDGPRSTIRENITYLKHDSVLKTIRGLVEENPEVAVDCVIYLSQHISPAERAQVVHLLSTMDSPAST

[10] = test system: Rattus norvegicus; test: Ratio of […] to fraction unbound in Sprague-Dawley rat at 3 to 5 umol/kg, iv; type: ADME, organism-based; conditions: in vivo
[11] = Fraction unbound in rat plasma at 10 uM after 18 hrs by equilibrium dialysis method; type: ADME, cell-free
[12] = Fraction unbound in human plasma at 10 uM after 18 hrs by equilibrium dialysis method; type: ADME, cell-free
[13] = biological target: Acetyl-CoA carboxylase 1 (Rattus norvegicus, UniProt P11497); test: Inhibition of rat ACC1 assessed as inorganic phosphate generation preincubated for 5 mins measured after 1.5 hrs using Malachite green reagent method
[14] = biological target: Acetyl-Coenzyme A carboxylase 2 (Rattus norvegicus, UniProt Q1HEC0); test: Inhibition of ACC2 […] preincubated for 15 mins measured after 1.5 hrs using Malachite green reagent method
[15] = biological target: CYP3A4 (Homo sapiens, UniProt P08684); test: Inhibition of CYP3A4 at 13 uM; type: ADME
Chain of CYP3A4 (P08684 whole entry): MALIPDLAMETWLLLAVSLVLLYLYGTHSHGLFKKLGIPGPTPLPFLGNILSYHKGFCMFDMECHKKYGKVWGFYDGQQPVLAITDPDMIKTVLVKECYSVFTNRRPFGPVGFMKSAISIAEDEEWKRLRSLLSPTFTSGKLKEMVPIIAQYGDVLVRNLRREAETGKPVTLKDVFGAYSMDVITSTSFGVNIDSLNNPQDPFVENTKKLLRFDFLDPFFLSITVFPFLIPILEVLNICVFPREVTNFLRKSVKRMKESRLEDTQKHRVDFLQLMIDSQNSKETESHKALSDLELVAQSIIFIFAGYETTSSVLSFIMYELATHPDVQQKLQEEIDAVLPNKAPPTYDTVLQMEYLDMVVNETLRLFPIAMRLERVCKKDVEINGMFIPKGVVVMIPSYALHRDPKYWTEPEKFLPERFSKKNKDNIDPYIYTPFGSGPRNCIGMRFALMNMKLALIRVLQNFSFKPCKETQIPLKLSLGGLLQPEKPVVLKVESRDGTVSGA

[16] = biological target: CYP2C9 (Homo sapiens, UniProt P11712); test: Inhibition of CYP2C9 at 13 uM; type: ADME
[17] = Clearance in C57BL/6 mouse at 20 umol/kg, iv and 20 umol/kg, po; type: ADME, organism-based; conditions: in vivo
[18] = biological target: T2, CYP1A2 (Homo sapiens, UniProt P05177); test: Inhibition of CYP1A2 at 13 uM; type: ADME
T2 sequence (P05177 whole entry): T1 sequence (P05177 whole entry)

[19] = biological target: Voltage-gated inwardly rectifying potassium channel KCNH2 (Homo sapiens, UniProt Q12809)
Chain of Voltage-gated inwardly rectifying potassium channel KCNH2 (Q12809 whole entry): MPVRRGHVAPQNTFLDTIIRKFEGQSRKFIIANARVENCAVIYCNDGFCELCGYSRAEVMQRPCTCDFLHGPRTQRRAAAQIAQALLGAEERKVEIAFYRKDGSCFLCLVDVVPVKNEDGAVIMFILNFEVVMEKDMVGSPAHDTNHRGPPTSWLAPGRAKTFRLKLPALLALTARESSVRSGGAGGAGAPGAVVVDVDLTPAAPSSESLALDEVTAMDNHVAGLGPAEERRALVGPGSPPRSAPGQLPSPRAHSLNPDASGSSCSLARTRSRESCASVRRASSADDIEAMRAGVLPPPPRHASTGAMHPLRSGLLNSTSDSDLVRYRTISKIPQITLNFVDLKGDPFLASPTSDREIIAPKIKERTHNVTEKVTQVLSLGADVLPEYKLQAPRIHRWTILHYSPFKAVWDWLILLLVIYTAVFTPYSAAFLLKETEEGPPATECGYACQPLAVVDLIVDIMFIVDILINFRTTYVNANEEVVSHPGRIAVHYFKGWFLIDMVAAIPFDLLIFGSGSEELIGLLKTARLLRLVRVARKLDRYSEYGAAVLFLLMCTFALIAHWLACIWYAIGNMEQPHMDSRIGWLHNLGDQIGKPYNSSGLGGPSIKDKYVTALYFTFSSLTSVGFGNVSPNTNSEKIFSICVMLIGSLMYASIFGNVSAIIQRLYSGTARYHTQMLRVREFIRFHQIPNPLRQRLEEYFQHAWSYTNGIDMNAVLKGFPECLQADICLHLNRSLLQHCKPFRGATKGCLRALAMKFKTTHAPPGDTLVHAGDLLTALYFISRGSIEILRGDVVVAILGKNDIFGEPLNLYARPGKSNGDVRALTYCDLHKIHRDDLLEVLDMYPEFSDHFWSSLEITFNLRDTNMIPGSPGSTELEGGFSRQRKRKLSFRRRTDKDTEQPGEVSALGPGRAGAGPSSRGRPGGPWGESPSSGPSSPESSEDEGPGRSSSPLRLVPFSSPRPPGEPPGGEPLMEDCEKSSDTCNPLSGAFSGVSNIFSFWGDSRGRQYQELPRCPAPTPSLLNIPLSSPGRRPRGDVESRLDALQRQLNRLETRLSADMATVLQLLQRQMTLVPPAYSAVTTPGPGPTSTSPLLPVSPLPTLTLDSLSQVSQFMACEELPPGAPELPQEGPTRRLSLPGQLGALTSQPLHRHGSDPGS

[20] = organism: Homo sapiens; test: Ratio IC50 for human ACC2 to IC50 for human ACC1
[21] = Oral bioavailability in C57BL/6 mouse at 20 umol/kg; type: ADME, organism-based; conditions: in vivo
[22] = biological target: CYP2C19 (Homo sapiens, UniProt P33261); test: Inhibition of CYP2C19 at 13 uM; type: ADME
Chain of CYP2C19 (P33261 whole entry): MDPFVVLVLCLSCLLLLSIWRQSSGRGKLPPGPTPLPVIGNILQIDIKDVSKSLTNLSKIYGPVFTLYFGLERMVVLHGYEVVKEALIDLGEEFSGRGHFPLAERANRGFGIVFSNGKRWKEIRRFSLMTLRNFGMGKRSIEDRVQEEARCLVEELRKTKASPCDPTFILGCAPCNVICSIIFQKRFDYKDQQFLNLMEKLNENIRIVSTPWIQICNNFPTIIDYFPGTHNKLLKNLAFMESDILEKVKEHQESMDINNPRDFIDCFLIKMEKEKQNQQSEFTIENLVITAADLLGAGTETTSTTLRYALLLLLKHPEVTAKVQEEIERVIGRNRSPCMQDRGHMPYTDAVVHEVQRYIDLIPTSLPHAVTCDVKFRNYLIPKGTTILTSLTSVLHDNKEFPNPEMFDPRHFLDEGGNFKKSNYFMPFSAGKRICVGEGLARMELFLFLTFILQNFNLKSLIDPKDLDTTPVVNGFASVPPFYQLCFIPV

[23] = test system: Rattus norvegicus; test: Antiobesity activity in obese Zucker rat assessed as reduction in hepatic malonyl-coA level, iv administered 2 hrs; type: functional; parameters: scale not given: the % may be the effect or the level left
Method in brief: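 Obese Zucker rats were anaesthetized with Inactin (180 mg/kg ip), tracheotomized and fitted with carotid and jugular catheters. After 1.5 h post-surgery stabilization at 37.5 °C, compound or vehicle was infused iv; lean vehicle controls were included. Hepatic malonyl-CoA was measured by ion-pair HPLC–negative ESI MS/MS against a ¹³C₃ internal standard and related to plasma free exposure (fu×Cp/rat ACC2 IC50).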

[24] = biological target: CYP2D6 (Homo sapiens, UniProt P10635); test: Inhibition of CYP2D6 at 13 uM; type: ADME
Chain of CYP2D6 (P10635 whole entry): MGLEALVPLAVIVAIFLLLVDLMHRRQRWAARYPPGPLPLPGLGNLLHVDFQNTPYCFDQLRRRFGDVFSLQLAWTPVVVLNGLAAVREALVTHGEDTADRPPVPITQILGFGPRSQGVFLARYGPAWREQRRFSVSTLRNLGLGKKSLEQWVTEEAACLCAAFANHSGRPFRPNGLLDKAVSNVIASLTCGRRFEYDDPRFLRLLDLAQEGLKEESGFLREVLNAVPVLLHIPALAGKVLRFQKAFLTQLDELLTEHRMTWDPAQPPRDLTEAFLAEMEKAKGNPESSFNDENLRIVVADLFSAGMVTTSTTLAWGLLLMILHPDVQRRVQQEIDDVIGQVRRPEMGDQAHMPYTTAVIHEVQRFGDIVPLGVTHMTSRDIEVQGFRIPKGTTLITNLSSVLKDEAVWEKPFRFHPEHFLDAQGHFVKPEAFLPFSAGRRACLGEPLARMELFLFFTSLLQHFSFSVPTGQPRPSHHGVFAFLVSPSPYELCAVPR

[25] = Half life in C57BL/6 mouse at 20 umol/kg, po; type: ADME, organism-based; conditions: in vivo
[26] = Volume of distribution in C57BL/6 mouse at 20 umol/kg, iv and 20 umol/kg, po; type: ADME, organism-based; conditions: in vivo
[27] = Half life in C57BL/6 mouse at 33 umol/kg, po; type: ADME, organism-based; conditions: in vivo
[28] = Volume of distribution in C57BL/6 mouse at 33 umol/kg, iv and po; type: ADME, organism-based; conditions: in vivo
[29] = Oral bioavailability in C57BL/6 mouse at 33 umol/kg; type: ADME, organism-based; conditions: in vivo
[30] = Clearance in C57BL/6 mouse at 33 umol/kg, iv and po; type: ADME, organism-based; conditions: in vivo
[31] = Apparent permeability from apical to basolateral side of human Caco2 cells at pH 7.4 by LCMS; type: ADME, cell-based; conditions: Caco-2, pH 7.4

Structure (SMILES): CC(C)(C)OC(=O)NC[C@H]1CC[C@H](CNC(=O)c2cc(-c3cccc(CN)c3)nc3ccccc23)CC1
- IC50 [1]: 240 nM
- IC50 [2]: 4000 nM
- logD [3]: 3.4
- microsomal CLint at 1 µM [4]: 14 µL/min/mg
- clearance [5]: 104 mL/min/kg
- IC50 [6]: 2400 nM
- solubility at 16 h [7]: 8 µM (≈ 4.02 µg/mL)
- IC50 [8]: 800 nM
- IC50 [9]: 52 nM

Structure (SMILES): CC(C)(C)OC(=O)NC[C@H]1CC[C@H](CNC(=O)c2cc(Cl)nc3ccccc23)CC1
- logD [3]: 4.9

Structure (SMILES): O=C(c1cc(-c2ccccc2)nc2ccccc12)N1CCN(Cc2ccc3c(c2)OCO3)CC1
- IC50 [9]: 3600 nM

Structure (SMILES): CC(C)(C)OC(=O)NC[C@H]1CC[C@H](CNC(=O)c2cc(-c3ccccc3)nc3ccccc23)CC1
- logD [3]: 5.9
- Ratio [10]: 12000
- fraction unbound at 18 h, 10 µM [11]: 0.005
- microsomal CLint at 1 µM [4]: 124 µL/min/mg
- clearance [5]: 60 mL/min/kg
- fraction unbound at 18 h, 10 µM [12]: 0.001
- solubility at 16 h [7]: < 1 µM
- IC50 [9]: 210 nM

Structure (SMILES): CC(C)(C)OC(=O)NC[C@H]1CC[C@H](CNC(=O)c2cc(-c3ccncc3)nc3ccccc23)CC1
- IC50 [1]: 1100 nM
- logD [3]: 4.4
- microsomal CLint at 1 µM [4]: 146 µL/min/mg
- solubility at 16 h [7]: < 1 µM

Structure (SMILES): CC(C)(C)OC(=O)NC[C@H]1CC[C@H](CNC(=O)c2cc(-c3cn[nH]c3)nc3ccccc23)CC1
- IC50 [1]: 2300 nM
- logD [3]: 3.5
- IC50 [9]: 570 nM

Structure (SMILES): CC(C)(C)OC(=O)NC[C@H]1CC[C@H](CNC(=O)c2ccnc(-c3ccccc3)c2)CC1
- logD [3]: 4.7

Structure (SMILES): CN(C)CCn1cc(-c2cc(C(=O)NC[C@H]3CC[C@H](CNC(=O)OC(C)(C)C)CC3)c3ccccc3n2)cn1
- IC50 [1]: 1300 nM
- logD [3]: 3.6

Structure (SMILES): CC(C)(C)OC(=O)NC[C@H]1CC[C@H](CNS(=O)(=O)c2ccc3ccccc3c2)CC1
- IC50 [9]: 2500 nM

Continued, in another order:

- IC50 [1]: 9900 nM
- logD [3]: 3.6
- IC50 [9]: 1700 nM
Structure (SMILES): CN(C)CCC1CCN(c2cc(C(=O)NC[C@H]3CC[C@H](COC(=O)NC(C)(C)C)CC3)c3ccccc3n2)CC1

- IC50 [13]: 460 nM
- IC50 [1]: 1200 nM
- IC50 [14]: 190 nM
- logD [3]: 3.6
- inhibition at 13 µM [15]: < 50%
- inhibition at 13 µM [16]: < 50%
- Ratio [10]: 800
- clearance [17]: 46 mL/min/kg
- microsomal CLint at 1 µM [4]: 14 µL/min/mg
- clearance [5]: 32 mL/min/kg
- inhibition at 13 µM [18]: < 50%
- Ratio IC50 [20]: 10
- bioavailability [21]: 131%
- inhibition at 13 µM [22]: < 50%
- fraction unbound at 18 h, 10 µM [12]: 0.034
- inhibition at 13 µM [24]: < 50%
- solubility at 16 h [7]: 79 µM (≈ 43.6 µg/mL)
- half-life [25]: 4.5 h
- Vd [26]: 6.7 L/kg
- IC50 [9]: 110 nM
Structure (SMILES): CN(C)CCC1CCN(c2cc(C(=O)NC[C@H]3CC[C@H](CNC(=O)OC(C)(C)C)CC3)c3ccccc3n2)CC1
- IC50 [19]: > 33000 nM
- Activity [23]: 50%

- IC50 [1]: 1000 nM
- half-life [27]: 2.9 h
- logD [3]: 4
- Vd [28]: 9.6 L/kg
- bioavailability [29]: 115%
- clearance [30]: 52 mL/min/kg
- IC50 [9]: 130 nM
Structure (SMILES): CN(C)CCC1CCN(c2cc(C(=O)NC[C@H]3CC[C@H](CNC(=O)OCC(C)(C)C)CC3)c3ccccc3n2)CC1

- IC50 [1]: 780 nM
- logD [3]: 3.2
- Papp A→B [31]: 0.5 ×10⁻⁶ cm/s
- IC50 [9]: 89 nM
Structure (SMILES): CC(C)(C)OC(=O)NC[C@H]1CC[C@H](CNC(=O)c2cc(N3CCC(CCN)CC3)nc3ccccc23)CC1

- logD [3]: 3
Structure (SMILES): CN(C)CCOC1CN(c2cc(C(=O)NC[C@H]3CC[C@H](CNC(=O)OC(C)(C)C)CC3)c3ccccc3n2)C1
